Calls of active or inactive are those of the source.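 The calls were made as follows, unless noted: active = GFP response above 150% of the DMSO level; inconclusive = fewer than 70 events counted for a yeast strain; inactive = the rest.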
Legend:
[1] = hit retest on RPL19A-GFP reporter strain – cell-based, S. cerevisiae, flow cytometry, cherry picks, mother/daughter gates, confirmation (AID 2270;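 active = GFP response below 50% of the DMSO control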); details: 3 h, at 10 µM, stronger effect = lower value, 100 = same GFP as DMSO wells
[2] = yeast TOR pathway reporter LAP4-GFP change – cell-based, cherry picks, flow cytometry, mother/daughter gates, confirmation (AID 2271;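 active = GFP response above 150% of the DMSO control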;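 also: ratio of sample to DMSO plate mean so 100% equals DMSO level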); details: S. cerevisiae LAP4-GFP strain, 3 h, at 10 µM, stronger effect = higher value, 100 means same as DMSO control
Procedure, shortened: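 Material – Alexa Fluor 633-labelled Saccharomyces cerevisiae GFP-fusion strain, single-plex · Incubation – compound exposure 3 h at 30 °C, end-over-end rotation · Measured by – GFP by flow cytometry · Measure – median GFP fluorescence as percent of plate-mean DMSO wells · Control set – positive rapamycin (400 ng/mL), negative DMSO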

[3] = TOR pathway reporter MEP2-GFP, retest of hits – S. cerevisiae, flow cytometry GFP, cherry picks, confirmation (AID 2272;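 active = GFP response above 150% of the DMSO control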;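 also: ratio of well signal to plate DMSO mean so 100% equals DMSO level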); details: S. cerevisiae MEP2-GFP strain, 3 h, at 10 µM, stronger effect = higher value
[4] = yeast AGP1-GFP fluorescence change, single-dose – cell-based, flow cytometry, S. cerevisiae, cherry picks, confirmation (AID 2273);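 also: median GFP channel fluorescence over the whole cell population gate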; details: S. cerevisiae AGP1-GFP strain, 3 h, at 10 µM
[5] = TOR pathway CIT2 reporter hit retest – S. cerevisiae, GFP fusion, cherry picks, mother/daughter gates, confirmation (AID 2274); details: S. cerevisiae CIT2-GFP strain, flow cytometry, 3 h, at 10 µM, stronger effect = higher value
[6] = measured here: daughter cell gate
[7] = measured here: mother cell gate
[8] = measured here: daughter cell gate response
[9] = measured here: mother cell gate response

SMILES	GFP response vs DMSO [1]	GFP response vs DMSO [1, 6]	GFP response vs DMSO [1, 7]	GFP response relative to DMSO [2]	GFP response relative to DMSO [2, 8]	GFP response relative to DMSO [2, 9]	GFP response vs DMSO [3]	GFP response, % of DMSO [4]	GFP response, % of DMSO [5]	GFP response, % of DMSO [5, 6]	GFP response, % of DMSO [5, 7]
CCCCCCc1cc2cc(-c3nnc(-c4ccccc4OC)o3)c(=O)oc2cc1O	98.7% (inactive)	99.3%	98.4%	111% (inactive)	105%	111%	106% (inactive)	99.1% (inactive)	100% (inactive)	101%	98.2%
Cc1ccc(N2C(=O)C(Cl)=C(Nc3c(C)n(C)n(-c4ccccc4)c3=O)C2=O)cc1	96.9% (inactive)	93.9%	96.1%	101% (inactive)	101%	101%	101% (inactive)	105% (inactive)	100% (inactive)	103%	100%
O=C(NCc1cccnc1)c1cnc2n(c1=O)CCS2	101% (inactive)	101%	101%	101% (inactive)	104%	100%	99.3% (inactive)	102% (inactive)	98.6% (inactive)	101%	99.3%
CCN(CC)CCN(C(=O)c1ccc2c(c1)CCCC2)c1nc2cc(OC)c(OC)cc2s1	94.1% (inactive)	96%	94.1%	98.8% (inactive)	99.3%	95.6%	97.5% (inactive)	101% (inactive)	99.3% (inactive)	102%	98%
COc1ccccc1/C=C/C=N/NC(=O)c1cccs1	97.8% (inactive)	97.3%	97.5%	99.8% (inactive)	95.6%	102%	107% (inactive)	100% (inactive)	99.1% (inactive)	96.5%	97.7%
CCOC(=O)c1cc2c(=O)n3ccccc3nc2n(CCOC)c1=NC(=O)C(C)(C)C	99.4% (inactive)	99.1%	97.3%	94.4% (inactive)	92.6%	94.1%	99% (inactive)	103% (inactive)	94.4% (inactive)	93.8%	93.2%
Cc1ccc(N2C3=C(C(=O)CC(C)(C)C3)C(c3cn(C)nc3C)C3=C2CC(C)(C)CC3=O)cc1	105% (inactive)	102%	104%	119% (inactive)	122%	117%	131% (inactive)	103% (inactive)	134% (inactive)	132%	132%
Cc1nn2c(N3CCOCC3)c3c(nc2c1-c1ccccc1)CCCC3	103% (inactive)	102%	102%	101% (inactive)	96%	102%	103% (inactive)	103% (inactive)	103% (inactive)	101%	102%
O=C(c1ccccc1[N+](=O)[O-])n1cnc2ccccc21	100% (inactive)	101%	100%	96.1% (inactive)	98.2%	96.2%	94.4% (inactive)	87.1% (inactive)	117% (inactive)	110%	119%
CNC(=O)/C(C#N)=C/c1c(N2CC(C)OC(C)C2)nc2ccccn2c1=O (configuration not stated)	97.6% (inactive)	88.7%	90.1%	94.4% (inactive)	92.6%	92%	101% (inactive)	110% (inactive)	98.8% (inactive)	95.6%	85.8%
CCCc1[nH]nc2c1C(c1ccc(OCCN3CCOCC3)c(OCC)c1)C(C#N)=C(N)O2 (configuration not stated)	98.4% (inactive)	98.4%	98.9%	90.2% (inactive)	95.6%	91.1%	97.8% (inactive)	97.8% (inactive)	107% (inactive)	105%	108%
CCCc1[nH]nc2c1C(c1ccc(OC)c(Cn3nnc4ccccc43)c1)C(C#N)=C(N)O2 (configuration not stated)	98% (inactive)	98.6%	98.2%	104% (inactive)	102%	103%	100% (inactive)	103% (inactive)	99.7% (inactive)	99.1%	99.7%
O=C1C(CSCc2ccccc2)NC(=S)N1c1ccccc1 (configuration not stated)	102% (inactive)	102%	101%	122% (inactive)	120%	128%	98.8% (inactive)	98.1% (inactive)	99.7% (inactive)	102%	94.7%
Cc1[nH]n(-c2ncc(-c3ccccc3)s2)c(=O)c1C(c1ccc(Cl)cc1)C(C#N)C#N (configuration not stated)	94.5% (inactive)	98.1%	91.6%	156% (active)	136%	159%	106% (inactive)	100% (inactive)	95.8% (inactive)	101%	89.3%
COc1ccc(NS(=O)(=O)c2cccc3ccccc23)cc1	99.4% (inactive)	99.6%	99.2%	97.9% (inactive)	97.6%	97.2%	102% (inactive)	101% (inactive)	99.7% (inactive)	99.1%	98.5%
O=C1C(Cl)=C(NCCc2ccccc2)C(=O)N1CCc1ccccc1	103% (inactive)	103%	104%	106% (inactive)	107%	101%	112% (inactive)	103% (inactive)	106% (inactive)	106%	106%
Cc1ccc(/C=N/NC(=O)c2ccccn2)s1	99.2% (inactive)	97.1%	97%	99.5% (inactive)	95.9%	99.4%	101% (inactive)	95.1% (inactive)	94.4% (inactive)	93.8%	94.4%
CC(C)CC[n+]1ccccc1/C=C/c1ccc(N(C)C)cc1	98.2% (inactive)	94.9%	95.5%	107% (inactive)	108%	107%	126% (inactive)	107% (inactive)	115% (inactive)	119%	113%
CCCc1nnc(NC(=O)c2nc(S(=O)(=O)Cc3cccc(C)c3)ncc2Cl)s1	95.1% (inactive)	96.4%	95.2%	106% (inactive)	102%	107%	103% (inactive)	101% (inactive)	97.2% (inactive)	99.3%	98.2%
CCNC(=O)c1ccccc1-c1nc(-c2ccccc2Cl)no1	95.6% (inactive)	94.7%	95%	104% (inactive)	97.5%	104%	103% (inactive)	98.6% (inactive)	98.6% (inactive)	99.3%	97.1%
Cc1ccc(Sc2ncnc3onc(C)c23)cc1	95.4% (inactive)	95.7%	95.5%	117% (inactive)	117%	117%	96.8% (inactive)	99% (inactive)	105% (inactive)	105%	102%
Cc1cc(C)nc(/N=c2/ssnc2Cl)c1	88.7% (inactive)	87.3%	86.4%	142% (inactive)	131%	143%	107% (inactive)	111% (inactive)	124% (inactive)	110%	116%

From PubChem BioAssay
